Assay outcomes deposited in PubChem BioAssay by Broad Institute.
Pf Dd2 growth = P. falciparum Dd2 growth inhibition | AID 1159554 | actives 2.3% (n = 94,000) | activity change, % at 10 µM | SYBR Green, 72 h; hits give low values; in the data active means activity change below about -80%; inconclusive means no clear call, values can overlap the other calls
GASC1 inh = inhibitors of human demethylase GASC-1 KDM4C; Q9H3R0; GST-KDM4C 2-372, H3K9me3 peptide, LANCE TR-FRET; inhibition, % at 12.5 µM; actives 0.15% (n = 96,000); AID 720574;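 active means mean replicate inhibition above about 25%, with at least 55% of replicates also reaching it, limit read from the data, passing the limit was not always enough; inconclusive means only one of those two conditions met; inactive means neither condition met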
Target sequence (Q9H3R0 2-372 limits assumed): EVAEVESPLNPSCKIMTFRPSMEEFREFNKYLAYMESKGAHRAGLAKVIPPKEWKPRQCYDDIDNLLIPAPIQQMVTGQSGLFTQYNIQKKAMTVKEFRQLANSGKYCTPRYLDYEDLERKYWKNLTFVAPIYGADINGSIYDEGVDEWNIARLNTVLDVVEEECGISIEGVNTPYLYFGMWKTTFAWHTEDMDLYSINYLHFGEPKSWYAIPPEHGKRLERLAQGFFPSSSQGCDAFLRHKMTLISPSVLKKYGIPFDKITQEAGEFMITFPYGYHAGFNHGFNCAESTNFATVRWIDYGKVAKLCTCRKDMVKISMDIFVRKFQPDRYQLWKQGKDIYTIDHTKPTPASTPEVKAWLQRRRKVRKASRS
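System – N-terminal GST-fused human GASC-1 (KDM4C) fragment, residues 2-372 · Input – enzyme final amount 10 nM · Technique – LANCE TR-FRET, Eu antibody, ULight-streptavidin, EDTA, ex 340 nm, em 618/671 nm · Medium – HEPES buffer, pH 7.5, plus ascorbate · Incubation – enzyme reaction 30 min, then detection 60 min, both room temperature · Reagent – H3K9me3 peptide with Fe(II)/2OG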
T cruzi growth-1 = inhibitors of T. cruzi proliferation. actives 5.9% (n = 77,000). inhibition, % at 8.34 µM. T. cruzi beta-gal in NIH3T3, GalScreen luminescence, 90 h;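 active means mean inhibition above about 93%, with at least 55% of replicates each passing it, limit read from the data, passing the limit was not always enough; inconclusive means only one of those two conditions holds; inactive means neither condition holds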
IDH1 mut inh = IDH1 R132H (human) inhibition; inhibition, % at 10 µM; O75874; actives 0.18% (n = 70,000); IDH1 R132H reductase, diaphorase/resazurin fluorescence, 60 min; AID 624101; in the data active means inhibition above about 34%; inconclusive means no clear call, values can overlap the other calls; inactive means below about 11%;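 further: 0% = DMSO and 100% = no enzyme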
T cruzi growth-2 = Trypanosoma cruzi proliferation inhibition; actives 72% (n = 5,600); T. cruzi beta-gal in NIH3T3, GalScreen luminescence, 90 h; shares compounds with T cruzi growth-1; inhibition, % at 8.35 µM;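 active means mean replicate inhibition above about 95% and at least 55% of replicates individually reaching it, limit read from the data; inconclusive means only one of the two criteria is met; inactive means neither criterion is met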
T cruzi growth-3 = Trypanosoma cruzi proliferation inhibition; inhibition, % at 2.09 µM; shares compounds with T cruzi growth-1; actives 21% (n = 5,600); T. cruzi beta-gal in NIH3T3, GalScreen luminescence, 90 h; AID 651740;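 active means mean inhibition above about 95%, with at least 55% of replicates also reaching it, limit read from the data; inconclusive means meets just one of the two conditions; inactive means meets neither condition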;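 further: plate controls were neutral control median for no effect and positive control median for full effect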
3T3 cytotox = NIH/3T3 (mouse) viability loss | shares compounds with T cruzi growth-1 | NIH/3T3 viability, CellTiter-Glo ATP luminescence, 90 h | cytotoxicity (signal decrease), % at 8.35 µM | actives 14% (n = 5,600) | AID 651742;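 active means mean signal decrease across replicates above about 35% based on untreated-well scatter, with enough replicates individually passing, limit read from the data; inconclusive means no rule stated though some were filed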;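 further: 0% = median of neutral control wells and 100% = median of positive control wells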
NIH3T3 tox 2 = kills mouse NIH/3T3 fibroblasts | shares compounds with T cruzi growth-1 | NIH/3T3 viability, CellTiter-Glo ATP luminescence, 90 h | inhibition, % at 24.9 µM | actives 56% (n = 5,600);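 active means mean loss of cell viability signal at or above a set limit, and enough replicates individually reaching it; inconclusive means meets only the mean limit or only the replicate share; inactive means meets neither condition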;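 further: 0% = median of neutral control wells and 100% = median of positive control wells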
* hit, by the source's call; u = inconclusive; x = no result given. This is a sample that favours compounds with a hit; in the whole collection about 5.9% have one here.

SMILES | Pf Dd2 growth | GASC1 inh | T cruzi growth-1 | IDH1 mut inh | T cruzi growth-2 | T cruzi growth-3 | 3T3 cytotox | NIH3T3 tox 2
CCN(CC(=O)Nc1cccc(SC)c1)S(=O)(=O)c1ccc2ccccc2c1 | x | x | x | 0 | x | x | x | x
O=C(Nc1sc2c(c1C(=O)NCc1ccco1)CCC2)c1sc2ccccc2c1Cl | x | x | x | 0 | x | x | x | x
C[C@H](CO)N1C[C@H](C)[C@@H](CN(C)Cc2ccc(C(F)(F)F)cc2)Oc2ccc(N(C)C)cc2CC1=O | -17 | 0 | 133* | 1 | 108* | 97* | 4 | 72*
CC(C)CC#Cc1cnc2c(c1)C(=O)N([C@@H](C)CO)C[C@@H](C)[C@H](CN(C)Cc1ccccc1F)O2 | -31 | 2 | 119* | -3 | 108* | 75 | 6 | 103*
C/C=C/c1ccc([C@@H]2[C@@H](CO)N(C(C)=O)[C@@H]2CNC(=O)CC2CC2)cc1 | -11 | -1 | u | x | 73 | 13 | 11 | 24
Cc1cc(NC(=O)C(=O)NCc2cccnc2)ccc1Br | x | x | x | 0 | x | x | x | x
O=C(c1cccc(F)c1)N1CCCCN2[C@H](CO)[C@@H](c3ccc(-c4ccc(F)cc4)cc3)[C@@H]2C1 | 13 | x | 104* | x | 105* | u | 19 | 106*
C[C@H]1CN([C@@H](C)CO)S(=O)(=O)c2ccc(C#CCC3CCCC3)cc2O[C@@H]1CN(C)C | -55 | x | 73 | -1 | x | x | x | x
C[C@H](CO)N1C[C@H](C)[C@H](CN(C)S(=O)(=O)c2cccc(F)c2)Oc2ncc(C#CC3CCCC3)cc2C1=O | -41 | -2 | 100 | 0 | x | x | x | x
CC=Cc1ccc2n(c1=O)C[C@@H]1[C@@H](CO)[C@H](C(=O)N3CCc4ccccc4C3)[C@H]2N1Cc1ccccc1 (mixture of isomers) | -7 | 0 | 85 | x | x | x | x | x
COc1ccc(S(=O)(=O)Nc2ccc3c(c2)C(=O)N([C@@H](C)CO)C[C@@H](C)[C@H](CN(C)Cc2ccc(Cl)c(Cl)c2)O3)cc1 | -22 | 1 | 121* | 0 | 96* | 68 | 40* | 105*
COc1ccc(CCN2C(=O)C(NC(=O)C(C)(C)C)(C(F)(F)F)C3=C2CC(C)(C)CC3=O)cc1OC (stereo not given) | x | x | x | 0 | x | x | x | x
C[C@H](CO)N1C[C@H](C)[C@@H](CN(C)S(=O)(=O)c2ccc(Cl)cc2)OCCCC[C@H](C)Oc2ccc(NC(=O)C3CCCCC3)cc2C1=O | -67 | -1 | 107* | x | 104* | 46 | -22 | -4
Cc1ccc(S(=O)(=O)N(C)C[C@@H]2OCCCC[C@H](C)Oc3ccc(NC(=O)Nc4ccccc4)cc3C(=O)N([C@@H](C)CO)C[C@@H]2C)cc1 | -90* | 0 | 108* | -1 | 102* | 71 | -2 | 6
C[C@@H]1CN([C@H](C)CO)C(=O)c2cccc(NC(=O)CCCCCC(=O)Nc3ccccc3N)c2O[C@@H]1CN(C)S(C)(=O)=O | 21 | -1 | x | x | x | x | x | x
COc1ccccc1NC(=O)N1CCCCN2[C@@H](CO)[C@@H](c3ccc(C#CC4CCCC4)cc3)[C@@H]2C1 | -64 | -1 | -3 | x | x | x | x | x
C[C@H](CO)N1C[C@H](C)[C@H](CN(C)S(=O)(=O)c2ccccc2)OCCCC[C@H](C)Oc2ccc(NC(=O)Nc3ccc(C(F)(F)F)cc3)cc2C1=O | -57 | 0 | 104* | 0 | 105* | 109* | 1 | 23
O=C(C1CCC1)N1CCCCN2[C@H](CO)[C@H](c3ccc(-c4ccncc4)cc3)[C@H]2C1 | 3 | -1 | 101* | x | 92 | 82 | -14 | -13
N#C[C@H]1[C@@H](c2ccc(-c3ccc(F)cc3)cc2)[C@H](CO)N1C(=O)Cc1ccccc1 | -7 | -1 | u | x | 106* | 61 | 17 | 77*
Cc1ccc(Cl)cc1N(CC(=O)Nc1ccc(C(N)=O)cc1)S(C)(=O)=O | x | x | x | 0 | x | x | x | x
COC(=O)c1ccccc1NC(=O)Cn1nc(C)c([N+](=O)[O-])c1C | x | x | x | 0 | x | x | x | x
